# Tests used:
# CAKI-1 = assay: Growth inhibition of human Caki1 cells incubated for 48 hrs by sulforhodamine B assay; type: functional; conditions: CAKI-1, 48 h
# SK-MEL-2 = assay: Growth inhibition of human SK-MEL-2 cells incubated for 48 hrs by sulforhodamine B assay; type: functional; conditions: SK-MEL-2, 48 h
# A498 = assay: Growth inhibition of human A498 cells incubated for 48 hrs by sulforhodamine B assay; type: functional; conditions: A498, 48 h
# RPMI-8226 = assay: Growth inhibition of human RPMI8226 cells incubated for 48 hrs by sulforhodamine B assay; type: functional; conditions: RPMI-8226, 48 h
# UACC-257 = assay: Growth inhibition of human UACC257 cells incubated for 48 hrs by sulforhodamine B assay; type: functional; conditions: UACC-257, 48 h
# OVCAR-4 = assay: Growth inhibition of human OVCAR4 cells incubated for 48 hrs by sulforhodamine B assay; type: functional; conditions: OVCAR-4, 48 h
# SK-MEL-28 = assay: Growth inhibition of human SK-MEL-28 cells incubated for 48 hrs by sulforhodamine B assay; type: functional; conditions: SK-MEL-28, 48 h
# NCI-H322M = assay: Growth inhibition of human NCI-H322M cells incubated for 48 hrs by sulforhodamine B assay; type: functional
# OVCAR-5 = assay: Growth inhibition of human OVCAR5 cells incubated for 48 hrs by sulforhodamine B assay; type: functional; conditions: OVCAR-5, 48 h
# UO-31 = assay: Growth inhibition of human UO31 cells incubated for 48 hrs by sulforhodamine B assay; type: functional; conditions: UO-31, 48 h
# M14 = assay: Growth inhibition of human M14 cells incubated for 48 hrs by sulforhodamine B assay; type: functional; conditions: M14, 48 h
# SR = assay: Growth inhibition of human SR cells incubated for 48 hrs by sulforhodamine B assay; type: functional
# MDA-MB-435 = assay: Growth inhibition of human MDA-MB-435 cells incubated for 48 hrs by sulforhodamine B assay; type: functional; conditions: MDA-MB-435, 48 h
# HCC 2998 = assay: Growth inhibition of human HCC2998 cells incubated for 48 hrs by sulforhodamine B assay; type: functional; conditions: HCC 2998, 48 h
# LOX IMVI = assay: Growth inhibition of human LOXIMVI cells incubated for 48 hrs by sulforhodamine B assay; type: functional
# SW-620 = assay: Growth inhibition of human SW620 cells incubated for 48 hrs by sulforhodamine B assay; type: functional; conditions: SW-620, 48 h
# U-251 = assay: Growth inhibition of human U251 cells incubated for 48 hrs by sulforhodamine B assay; type: functional; conditions: U-251, 48 h
# SF-295 = assay: Growth inhibition of human SF295 cells incubated for 48 hrs by sulforhodamine B assay; type: functional; conditions: SF-295, 48 h
# SNB-75 = assay: Growth inhibition of human SNB75 cells incubated for 48 hrs by sulforhodamine B assay; type: functional; conditions: SNB-75, 48 h
# SN12C = assay: Growth inhibition of human SN12C cells incubated for 48 hrs by sulforhodamine B assay; type: functional
# OVCAR-8 = assay: Growth inhibition of human OVCAR8 cells incubated for 48 hrs by sulforhodamine B assay; type: functional; conditions: OVCAR-8, 48 h
# [1] = Stabilization of 5'Dabcyl/3'FAM labeled duplex DNA (unknown origin) assessed as increase in melting temperature at 2.5 uM pretreated for 5 mins at 30 degreeC followed by 5 mins incubation at 95 degreeC by fluorescence assay
# How it was run: (§1)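 FRET melting in LiP buffer (10 mM LiOH, 50 mM KCl, pH 7.0 with H3PO4), ex 488 nm, em 520 nm. Samples were held 5 min at 30 °C, heated at 1 °C/min to 95 °C, held 5 min, then re-annealed. Tm came from first derivatives; ΔTm = shift with ligand at 2.5; at least three runs.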
# RXF 393 = assay: Growth inhibition of human RXF393 cells incubated for 48 hrs by sulforhodamine B assay; type: functional; conditions: RXF 393, 48 h
# Homo sapiens = organism: Homo sapiens; assay: Stabilization of 5'Dabcyl/3'FAM labeled human telomeric sequence G-quadruplex DNA assessed as increase in melting temperature at 2.5 uM pretreated for 5 mins at 30 degreeC followed by 5 mins incubation at 95 degreeC by fluorescence assay; how it was run: as §1
# Hs-578T = assay: Growth inhibition of human Hs 578T cells incubated for 48 hrs by sulforhodamine B assay; type: functional
# DU-145 = assay: Growth inhibition of human DU145 cells incubated for 48 hrs by sulforhodamine B assay; type: functional; conditions: DU-145, 48 h
# SF-268 = assay: Growth inhibition of human SF268 cells incubated for 48 hrs by sulforhodamine B assay; type: functional; conditions: SF-268, 48 h
# IGROV-1 = assay: Growth inhibition of human IGROV1 cells incubated for 48 hrs by sulforhodamine B assay; type: functional; conditions: IGROV-1, 48 h
# TK-10 = assay: Growth inhibition of human TK10 cells incubated for 48 hrs by sulforhodamine B assay; type: functional; conditions: TK-10, 48 h
# HOP-92 = assay: Growth inhibition of human HOP92 cells incubated for 48 hrs by sulforhodamine B assay; type: functional; conditions: HOP-92, 48 h
# SK-OV-3 = assay: Growth inhibition of human SKOV3 cells incubated for 48 hrs by sulforhodamine B assay; type: functional; conditions: SK-OV-3, 48 h
# ACHN = assay: Growth inhibition of human ACHN cells incubated for 48 hrs by sulforhodamine B assay; type: functional
# MDA-MB-231 = assay: Growth inhibition of human MDA-MB-231 cells incubated for 48 hrs by sulforhodamine B assay; type: functional; conditions: MDA-MB-231, 48 h
# PC-3 = assay: Growth inhibition of human PC3 cells incubated for 48 hrs by sulforhodamine B assay; type: functional; conditions: PC-3, 48 h
# NCI-H226 = assay: Growth inhibition of human NCI-H226 cells incubated for 48 hrs by sulforhodamine B assay; type: functional; conditions: NCI-H226, 48 h
# BT-549 = assay: Growth inhibition of human BT549 cells incubated for 48 hrs by sulforhodamine B assay; type: functional; conditions: BT-549, 48 h
# OVCAR-3 = assay: Growth inhibition of human OVCAR3 cells incubated for 48 hrs by sulforhodamine B assay; type: functional; conditions: OVCAR-3, 48 h
# MDA-MB-468 = assay: Growth inhibition of human MDA-MB-468 cells incubated for 48 hrs by sulforhodamine B assay; type: functional; conditions: MDA-MB-468, 48 h
# NCI/ADR-RES = assay: Growth inhibition of human NCI-ADR-RES cells incubated for 48 hrs by sulforhodamine B assay; type: functional
# HCT-116 = assay: Growth inhibition of human HCT116 cells incubated for 48 hrs by sulforhodamine B assay; type: functional; conditions: HCT-116, 48 h
# NCI-H460 = assay: Growth inhibition of human NCI-H460 cells incubated for 48 hrs by sulforhodamine B assay; type: functional; conditions: NCI-H460, 48 h
# MCF7 = assay: Growth inhibition of human MCF7 cells incubated for 48 hrs by sulforhodamine B assay; type: functional; conditions: MCF7, 48 h
# T47D = assay: Growth inhibition of human T47D cells incubated for 48 hrs by sulforhodamine B assay; type: functional
# 786-0 = assay: Growth inhibition of human 786-0 cells incubated for 48 hrs by sulforhodamine B assay; type: functional; conditions: 786-0, 48 h
smiles,measurement,setting,value
COc1ccccc1CNCCCN1C(=O)c2ccc3c4c(ccc(c24)C1=O)C(=O)N(CCCOCCCCOCCCN)C3=O,GI50,CAKI-1,1830 nM
same,GI50,SK-MEL-2,1830 nM
same,GI50,A498,1320 nM
same,GI50,RPMI-8226,1720 nM
same,GI50,UACC-257,283 nM
same,GI50,OVCAR-4,197 nM
same,GI50,SK-MEL-28,1590 nM
same,GI50,NCI-H322M,1900 nM
same,GI50,OVCAR-5,1890 nM
same,GI50,UO-31,1550 nM
same,GI50,M14,1090 nM
same,GI50,SR,346 nM
same,GI50,MDA-MB-435,200 nM
same,GI50,HCC 2998,635 nM
same,GI50,LOX IMVI,760 nM
same,GI50,SW-620,357 nM
same,GI50,U-251,1240 nM
same,GI50,SF-295,1420 nM
same,GI50,SNB-75,1790 nM
same,GI50,SN12C,918 nM
same,GI50,OVCAR-8,491 nM
same,ΔTm,[1],1.5 °C
same,GI50,RXF 393,771 nM
same,ΔTm,Homo sapiens,12.9 °C
same,GI50,Hs-578T,2020 nM
same,GI50,DU-145,1780 nM
same,GI50,SF-268,1430 nM
same,GI50,IGROV-1,1260 nM
same,GI50,TK-10,1970 nM
same,GI50,HOP-92,2080 nM
same,GI50,SK-OV-3,2360 nM
same,GI50,ACHN,1110 nM
same,GI50,MDA-MB-231,1220 nM
same,GI50,PC-3,1440 nM
same,GI50,NCI-H226,1560 nM
same,GI50,BT-549,1950 nM
same,GI50,OVCAR-3,593 nM
same,GI50,MDA-MB-468,289 nM
same,GI50,NCI/ADR-RES,1470 nM
same,GI50,HCT-116,344 nM
same,GI50,NCI-H460,657 nM
same,GI50,MCF7,333 nM
same,GI50,T47D,976 nM
same,GI50,786-0,1530 nM
COc1ccccc1CNCCCN1C(=O)c2ccc3c4c(ccc(c24)C1=O)C(=O)N(CCCN)C3=O,GI50,CAKI-1,1760 nM
same,GI50,SK-MEL-2,1440 nM
same,GI50,A498,1540 nM
same,GI50,RPMI-8226,1110 nM
same,GI50,UACC-257,424 nM
same,GI50,OVCAR-4,257 nM
same,GI50,SK-MEL-28,1730 nM
same,GI50,NCI-H322M,1660 nM
same,GI50,OVCAR-5,1950 nM
same,GI50,UO-31,1500 nM
same,GI50,M14,1060 nM
same,GI50,SR,167 nM
same,GI50,MDA-MB-435,196 nM
same,GI50,HCC 2998,1860 nM
same,GI50,LOX IMVI,526 nM
same,GI50,SW-620,442 nM
same,GI50,U-251,1590 nM
same,GI50,SF-295,1430 nM
same,GI50,SNB-75,1580 nM
same,GI50,SN12C,1170 nM
same,GI50,OVCAR-8,421 nM
same,ΔTm,[1],6.7 °C
same,GI50,RXF 393,377 nM
same,ΔTm,Homo sapiens,1.4 °C
same,GI50,Hs-578T,1740 nM
same,GI50,DU-145,1380 nM
same,GI50,SF-268,1230 nM
same,GI50,IGROV-1,1000 nM
same,GI50,TK-10,1640 nM
same,GI50,HOP-92,2100 nM
same,GI50,SK-OV-3,2670 nM
same,GI50,ACHN,1660 nM
same,GI50,MDA-MB-231,1590 nM
same,GI50,PC-3,1660 nM
same,GI50,NCI-H226,1780 nM
same,GI50,BT-549,1660 nM
same,GI50,OVCAR-3,301 nM
same,GI50,MDA-MB-468,406 nM
same,GI50,NCI/ADR-RES,2900 nM
same,GI50,HCT-116,394 nM
same,GI50,NCI-H460,524 nM
same,GI50,MCF7,302 nM
same,GI50,T47D,1170 nM
same,GI50,786-0,1940 nM
COc1ccccc1CNCCCN1C(=O)c2ccc3c4c(ccc(c24)C1=O)C(=O)N(CCCNCCCCNCCCN)C3=O,GI50,CAKI-1,2610 nM
same,GI50,SK-MEL-2,229 nM
same,GI50,A498,1340 nM
same,GI50,RPMI-8226,626 nM
same,GI50,UACC-257,176 nM
same,GI50,OVCAR-4,160 nM
same,GI50,SK-MEL-28,390 nM
same,GI50,NCI-H322M,1210 nM
same,GI50,OVCAR-5,2030 nM
same,GI50,UO-31,2680 nM
same,GI50,M14,645 nM
same,GI50,SR,325 nM
same,GI50,MDA-MB-435,213 nM
same,GI50,HCC 2998,296 nM
same,GI50,LOX IMVI,300 nM
same,GI50,SW-620,262 nM
same,GI50,U-251,328 nM
same,GI50,SF-295,1080 nM
same,GI50,SNB-75,752 nM
same,GI50,SN12C,319 nM
same,GI50,OVCAR-8,288 nM
same,ΔTm,[1],6.7 °C
same,GI50,RXF 393,324 nM
same,ΔTm,Homo sapiens,21.4 °C
same,GI50,Hs-578T,1360 nM
same,GI50,DU-145,693 nM
same,GI50,SF-268,338 nM
same,GI50,IGROV-1,360 nM
same,GI50,TK-10,422 nM
same,GI50,HOP-92,687 nM
same,GI50,SK-OV-3,2110 nM
same,GI50,ACHN,747 nM
same,GI50,MDA-MB-231,435 nM
same,GI50,PC-3,564 nM
same,GI50,NCI-H226,928 nM
same,GI50,BT-549,1710 nM
same,GI50,OVCAR-3,262 nM
same,GI50,MDA-MB-468,133 nM
same,GI50,NCI/ADR-RES,2040 nM
same,GI50,HCT-116,315 nM
same,GI50,NCI-H460,311 nM
same,GI50,MCF7,200 nM
same,GI50,T47D,214 nM
same,GI50,786-0,1170 nM

# Reference: ChEMBL document CHEMBL4004831, “Naphthalene diimide-polyamine hybrids as antiproliferative agents: Focus on the architecture of the polyamine chains” (Eur J Med Chem, 2017)
